Data taken from ChEMBL document CHEMBL1127344, “Tridentate ligands containing the SNS donor atom set as a novel backbone for the development of technetium brain-imaging agents” (J Med Chem, 1994).

How the values were obtained:
Rattus norvegicus [1] = organism: Rattus norvegicus; test: Tested for biodistribution of compound at 30 min in rat muscle; format: ADME, organism-based, Muscle tissue; conditions: in vivo, 0.5 h
Rattus norvegicus [2] = organism: Rattus norvegicus; test: Tested for biodistribution of compound at 30 min in rat liver; format: ADME, organism-based; conditions: in vivo, 0.5 h
Rattus norvegicus [3] = organism: Rattus norvegicus; test: Tested for biodistribution of compound at 30 min in rat stomach; format: ADME, organism-based; conditions: in vivo, 0.5 h
Rattus norvegicus [4] = organism: Rattus norvegicus; test: Tested for biodistribution of compound at 30 min in rat s. intestine; format: ADME, organism-based; conditions: in vivo, 0.5 h
Rattus norvegicus [5] = organism: Rattus norvegicus; test: Tested for biodistribution of compound at 60 min in rat lungs; format: ADME, organism-based, Lung; conditions: in vivo, 1 h
Mus musculus [6] = organism: Mus musculus; test: Tested for biodistribution of compound at 30 min in mice urine; format: ADME, organism-based; conditions: in vivo, 0.5 h
How it was run: (§1)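 Male Swiss albino mice, at least five per group, received 0.1 mL (2-3 μCi) of HPLC-purified 99mTc complex reconstituted in 50% methanol by tail vein. They were killed by cardiectomy under light ether anesthesia at set times (1-60 min pi). Organs were weighed and γ-counted against a 1% injected-dose standard to give % dose/organ. Blood and muscle were taken as 7% and 43% of body weight.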

Rattus norvegicus [7] = organism: Rattus norvegicus; test: Tested for biodistribution of compound at 60 min in rat heart; format: ADME, organism-based; conditions: in vivo, 1 h
Mus musculus [8] = organism: Mus musculus; test: Tested for biodistribution of compound at 10 min in mice urine; format: ADME, organism-based; conditions: in vivo; how it was run: as §1
Rattus norvegicus [9] = organism: Rattus norvegicus; test: Tested for biodistribution of compound at 60 min in rat s. intestine; format: ADME, organism-based; conditions: in vivo, 1 h
Mus musculus [10] = organism: Mus musculus; test: Tested for biodistribution of compound at 5 min in mice liver; format: ADME, organism-based; conditions: in vivo
How it was run: (§2)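 Male Swiss albino mice, at least five per group, received HPLC-purified 99mTc complex by tail vein. The complex was reconstituted in 50% methanol (0.1 mL, 2-3 μCi). Mice were killed by cardiectomy under light ether at 1-60 min pi. Organs were weighed and γ-counted against a 1% injected-dose standard to give % dose/organ. Blood and muscle were taken as 7% and 43% of body weight.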

Mus musculus [11] = organism: Mus musculus; test: Tested for biodistribution of compound at 5 min in mice kidney; format: ADME, organism-based; conditions: in vivo; how it was run: as §2
Rattus norvegicus [12] = organism: Rattus norvegicus; test: Tested for biodistribution of compound at 5 min in rat brain; format: ADME, organism-based; conditions: in vivo
Rattus norvegicus [13] = organism: Rattus norvegicus; test: Tested for biodistribution of compound at 10 min in rat spleen; format: ADME, organism-based; conditions: in vivo
How it was run: (§3)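 Wistar rats under ether anesthesia were dosed through the femoral vein with 0.1 mL of 99mTc complex (3-6 μCi) and dissected 5-60 min pi. Tissue radioactivity was γ-counted against a 1% injected-dose standard and expressed as % dose/organ. Blood and muscle were calculated from sample weight assuming 7% and 43% of body weight.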

Rattus norvegicus [14] = organism: Rattus norvegicus; test: Tested for biodistribution of compound at 5 min in rat muscle; format: ADME, organism-based, Muscle tissue; conditions: in vivo
Mus musculus [15] = organism: Mus musculus; test: Tested for biodistribution of compound at 60 min in mice liver; format: ADME, organism-based; conditions: in vivo, 1 h; how it was run: as §2
Rattus norvegicus [16] = organism: Rattus norvegicus; test: Tested for biodistribution of compound at 10 min in rat heart; format: ADME, organism-based; conditions: in vivo; how it was run: as §3
Rattus norvegicus [17] = organism: Rattus norvegicus; test: Tested for biodistribution of compound at 5 min in rat heart; format: ADME, organism-based; conditions: in vivo
Mus musculus [18] = organism: Mus musculus; test: Tested for biodistribution of compound at 5 min in mice lungs; format: ADME, organism-based, Lung; conditions: in vivo; how it was run: as §2
Rattus norvegicus [19] = organism: Rattus norvegicus; test: Tested for biodistribution of compound at 60 min in rat l intestine; format: ADME, organism-based; conditions: in vivo, 1 h
Mus musculus [20] = organism: Mus musculus; test: Tested for biodistribution of compound at 5 min in mice spleen; format: ADME, organism-based; conditions: in vivo; how it was run: as §2
Rattus norvegicus [21] = organism: Rattus norvegicus; test: Tested for biodistribution of compound at 10 min in rat muscle; format: ADME, organism-based, Muscle tissue; conditions: in vivo; how it was run: as §3
Rattus norvegicus [22] = organism: Rattus norvegicus; test: Tested for biodistribution of compound at 30 min in rat brain; format: ADME, organism-based; conditions: in vivo, 0.5 h; how it was run: as §3
Mus musculus [23] = organism: Mus musculus; test: Tested for biodistribution of compound at 60 min in mice intestine; format: ADME, organism-based; conditions: in vivo, 1 h; how it was run: as §2
Rattus norvegicus [24] = organism: Rattus norvegicus; test: Tested for biodistribution of compound at 30 min in rat l intestine; format: ADME, organism-based; conditions: in vivo, 0.5 h; how it was run: as §3
Mus musculus [25] = organism: Mus musculus; test: Tested for biodistribution of compound at 1 min in mice liver; format: ADME, organism-based; conditions: in vivo; how it was run: as §1
Mus musculus [26] = organism: Mus musculus; test: Tested for biodistribution of compound at 60 min in mice lungs; format: ADME, organism-based, Lung; conditions: in vivo, 1 h; how it was run: as §2
Mus musculus [27] = organism: Mus musculus; test: Tested for biodistribution of compound at 1 min in mice intestine; format: ADME, organism-based; conditions: in vivo; how it was run: as §1
Rattus norvegicus [28] = organism: Rattus norvegicus; test: Tested for biodistribution of compound at 5 min in rat kidney; format: ADME, organism-based; conditions: in vivo
Rattus norvegicus [29] = organism: Rattus norvegicus; test: Tested for biodistribution of compound at 30 min in rat heart; format: ADME, organism-based; conditions: in vivo, 0.5 h; how it was run: as §3
Mus musculus [30] = organism: Mus musculus; test: Tested for biodistribution of compound at 10 min in mice heart; format: ADME, organism-based; conditions: in vivo; how it was run: as §1
Mus musculus [31] = organism: Mus musculus; test: Tested for biodistribution of compound at 5 min in mice intestine; format: ADME, organism-based; conditions: in vivo; how it was run: as §2
Rattus norvegicus [32] = organism: Rattus norvegicus; test: Tested for biodistribution of compound at 30 min in rat lungs; format: ADME, organism-based, Lung; conditions: in vivo, 0.5 h
Rattus norvegicus [33] = organism: Rattus norvegicus; test: Tested for biodistribution of compound at 60 min in rat brain; format: ADME, organism-based; conditions: in vivo, 1 h
Rattus norvegicus [34] = organism: Rattus norvegicus; test: Tested for biodistribution of compound at 5 min in rat lungs; format: ADME, organism-based, Lung; conditions: in vivo
Mus musculus [35] = organism: Mus musculus; test: Tested for biodistribution of compound at 30 min in mice lungs; format: ADME, organism-based, Lung; conditions: in vivo, 0.5 h; how it was run: as §1
Mus musculus [36] = organism: Mus musculus; test: Tested for biodistribution of compound at 10 min in mice brain; format: ADME, organism-based; conditions: in vivo; how it was run: as §1
Mus musculus [37] = organism: Mus musculus; test: Tested for biodistribution of compound at 1 min in mice lungs; format: ADME, organism-based, Lung; conditions: in vivo; how it was run: as §1
Mus musculus [38] = organism: Mus musculus; test: Tested for biodistribution of compound at 30 min in mice muscle; format: ADME, organism-based, Muscle tissue; conditions: in vivo, 0.5 h; how it was run: as §1
Rattus norvegicus [39] = organism: Rattus norvegicus; test: Tested for biodistribution of compound at 5 min in rat spleen; format: ADME, organism-based; conditions: in vivo
Mus musculus [40] = organism: Mus musculus; test: Tested for biodistribution of compound at 30 min in mice blood; format: ADME, organism-based; conditions: in vivo, 0.5 h; how it was run: as §1
Mus musculus [41] = organism: Mus musculus; test: Tested for biodistribution of compound at 5 min in mice muscle; format: ADME, organism-based, Muscle tissue; conditions: in vivo; how it was run: as §2
Rattus norvegicus [42] = organism: Rattus norvegicus; test: Tested for biodistribution of compound at 60 min in rat stomach; format: ADME, organism-based; conditions: in vivo, 1 h
Mus musculus [43] = organism: Mus musculus; test: Tested for biodistribution of compound at 60 min in mice brain; format: ADME, organism-based; conditions: in vivo, 1 h; how it was run: as §2
Mus musculus [44] = organism: Mus musculus; test: Tested for biodistribution of compound at 30 min in mice liver; format: ADME, organism-based; conditions: in vivo, 0.5 h; how it was run: as §1
Rattus norvegicus [45] = organism: Rattus norvegicus; test: Tested for biodistribution of compound at 10 min in rat stomach; format: ADME, organism-based; conditions: in vivo; how it was run: as §3
Mus musculus [46] = organism: Mus musculus; test: Tested for biodistribution of compound at 5 min in mice blood; format: ADME, organism-based; conditions: in vivo; how it was run: as §2
Mus musculus [47] = organism: Mus musculus; test: Tested for biodistribution of compound at 1 min in mice spleen; format: ADME, organism-based; conditions: in vivo; how it was run: as §1
Rattus norvegicus [48] = organism: Rattus norvegicus; test: Tested for biodistribution of compound at 5 min in rat s. intestine; format: ADME, organism-based; conditions: in vivo

A Dose/organ (Rattus norvegicus [1]) of 16.52%, a Dose/organ (Rattus norvegicus [2]) of 29.63% and a Dose/organ (Rattus norvegicus [3]) of 2.19% were found for “[4-methoxythio)phenolato][N,N-bis(2-mercaptoethyl)-N',N'-diethylethylenediamine] oxotechnetium” in this work. The Dose/organ (Rattus norvegicus [4]) was 7.55%, the Dose/organ (Rattus norvegicus [5]) was 1.14% and the Dose/organ (Mus musculus [6]) was 5.06%. The Dose/organ (Rattus norvegicus [7]) was 0.15%, the Dose/organ (Mus musculus [8]) was 1.1% and the Dose/organ (Rattus norvegicus [9]) was 8.15%. For the same substance, the Dose/organ (Mus musculus [10]) was 10.73%, the Dose/organ (Mus musculus [11]) was 3.14% and the Dose/organ (Rattus norvegicus [12]) was 1.45%. It also gave a Dose/organ (Rattus norvegicus [13]) of 0.77%, a Dose/organ (Rattus norvegicus [14]) of 28.6% and a Dose/organ (Mus musculus [15]) of 35.12%. For the same substance, the Dose/organ (Rattus norvegicus [16]) was 0.51%, the Dose/organ (Rattus norvegicus [17]) was 0.64% and the Dose/organ (Mus musculus [18]) was 15.37%. The Dose/organ (Rattus norvegicus [19]) was 1.05%, the Dose/organ (Mus musculus [20]) was 0.28% and the Dose/organ (Rattus norvegicus [21]) was 27.89%. The Dose/organ (Rattus norvegicus [22]) was 0.53%, the Dose/organ (Mus musculus [23]) was 33.7% and the Dose/organ (Rattus norvegicus [24]) was 1.27%. For the same substance, the Dose/organ (Mus musculus [25]) was 1.96%, the Dose/organ (Mus musculus [26]) was 1.79% and the Dose/organ (Mus musculus [27]) was 2.61%. The Dose/organ (Rattus norvegicus [28]) was 3.22%, the Dose/organ (Rattus norvegicus [29]) was 0.17% and the Dose/organ (Mus musculus [30]) was 0.46%. For the same substance, the Dose/organ (Mus musculus [31]) was 8.31%, the Dose/organ (Rattus norvegicus [32]) was 2.08% and the Dose/organ (Rattus norvegicus [33]) was 0.46%. The Dose/organ (Rattus norvegicus [34]) was 9.38%, the Dose/organ (Mus musculus [35]) was 3.09% and the Dose/organ (Mus musculus [36]) was 2.47%. It also gave a Dose/organ (Mus musculus [37]) of 27.19%, a Dose/organ (Mus musculus [38]) of 8.18% and a Dose/organ (Rattus norvegicus [39]) of 0.58%. The Dose/organ (Mus musculus [40]) was 1.29%, the Dose/organ (Mus musculus [41]) was 24.17% and the Dose/organ (Rattus norvegicus [42]) was 2.05%. The Dose/organ (Mus musculus [43]) was 1.54%, the Dose/organ (Mus musculus [44]) was 25.58% and the Dose/organ (Rattus norvegicus [45]) was 2.37%. For the same substance, the Dose/organ (Mus musculus [46]) was 2.02%, the Dose/organ (Mus musculus [47]) was 0.03% and the Dose/organ (Rattus norvegicus [48]) was 5.96%.
